Assay results published in PubChem BioAssay AID493227 (Broad Institute, 2011).
Values joined by “and” are separate entries in the source; they are usually repeats but may differ in a detail not shown here. Equal entries are not always repeated. Active and inactive are the calls of the source.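 How the source made its calls: active means fitted curve reaches 40% activation at a dose no higher than the top dose validly tested; inconclusive means flat curve between 30 and 70% activation, or poor fit; inactive means the rest, including signal moving against the expected rise.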

What was measured:
[1] = tested on: U2OS HRE-luciferase reporter, luminescence, HIF activation; assay: HRE-luciferase activation in U2OS cells, dose response, cell-based, luminescence, U2OS HRE-luc, dry powder, set 8 (AID 493227)
Method in brief: (§1)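 System: human U2OS osteosarcoma cells stably carrying 3×HRE-luciferase reporter; buffer or medium: phenol red-free DMEM with 10% FBS, no hygromycin; doses: 8-point series in 3-fold steps; times: 24 h plating, 24 h compound treatment; technique: Steady-Glo luminescence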

[2] = as above; conditions: U2OS HRE-luciferase reporter, luminescence, HIF activation; at 38 µM (top of the series)
Method in brief: as §1

Row | Compound | AC40 [1] | activation [2]
1 | CC1CN(Cc2ccc(O)c3ncccc23)CC(C)O1 (stereo not drawn) | 36.6 µM | 
2 | Cc1ccccc1CNC(=O)c1cc(-c2ccccc2)on1 |  | 17.1% (inactive)
3 | Cc1ccc(CNc2nc(-c3ccccn3)nnc2-c2ccccc2)cc1 | 1.28 µM | 
4 | c1ccc(-c2nnc(-c3ccccn3)nc2N2CCC(c3ccccc3)C2)cc1 (stereo not drawn) | 0.509 µM | 
5 | c1ccc(-c2nnc(-c3ccccn3)nc2N2CCC(C3CCCCC3)C2)cc1 (stereo not drawn) |  | 2190% (inactive)
6 | c1ccc(-c2nnc(-c3ccccn3)nc2NCc2ccccn2)cc1 | 8.01 µM | 
7 | Cc1ccc(Nc2nc(-c3ccccn3)nnc2-c2ccccc2)cn1 | 3.28 µM | 
8 | O=C(NCCCN1CCOCC1)c1cc(-c2ccccc2)on1 | 7.62 µM | 
9 | O=C(NCCCn1ccnc1)c1cc(-c2ccccc2)on1 | 4.16 µM | 
10 | O=C(NCCCCO)c1cc(-c2ccccc2)on1 | 1.65 µM | 
11 | CCCCNC(=O)c1cc(-c2ccccc2)on1 | 3.17 µM | 
12 | O=C(Nc1cn2ccccc2n1)c1cc(-c2ccccc2)on1 |  | -5.39% (inactive)
13 | c1ccc(-c2nnc(-c3ccccn3)nc2NCCN2CCOCC2)cc1 | 1.96 µM | 
14 | Oc1ccc(CN2CCc3ccccc3C2)c2cccnc12 | 2.32 µM | 99.2% (inactive)
15 | CC(C)(C)c1ccc(CNc2nc(-c3ccccn3)nnc2-c2ccccc2)cc1 | 0.393 µM | 
16 | O=C(NCc1ccccc1)c1cc(-c2ccccc2)on1 | > 38 µM (inactive) | 
17 | O=C(c1cc(-c2ccccc2)on1)N1CCC(N2CCOCC2)CC1 |  | -9.31% (inactive)
18 | O=C(c1cc(-c2ccccc2)on1)N1CCc2cccnc21 |  | -1.93% (inactive)
19 | Clc1cccc(CNc2nc(-c3ccccn3)nnc2-c2ccccc2)c1 | 0.826 µM | 
20 | O=C(Nc1ncc2ccccc2n1)c1cc(-c2ccccc2)on1 |  | 8.54% (inactive)
21 | CN(C)CCNC(=O)c1cc(-c2ccccc2)on1 | > 38 µM (inactive) | 
22 | c1ccc(-c2nnc(-c3ccccn3)nc2N2CCN(c3ccncc3)CC2)cc1 | 2.35 µM | 

Row | Compound | AC40 [1] | activation [2]
23 | c1ccc(-c2cccc(CNc3nc(-c4ccccn4)nnc3-c3ccccc3)c2)cc1 | 0.06 µM | 
24 | Oc1ccc(CNC2Cc3ccccc3C2)c2cccnc12 | 8.12 µM | 
25 | O=C(Nc1nnc(-c2ccccc2)s1)c1cc(-c2ccccc2)on1 |  | 6.25% (inactive)
26 | N#CC1(c2ccccc2)CCN(Cc2ccc(O)c3ncccc23)CC1 | 14.5 µM | 
27 | Cn1c(-c2ccccc2)cnc1NC(=O)c1cc(-c2ccccc2)on1 |  | 8.45% (inactive)
28 | O=C(c1cc(-c2ccccc2)on1)N1CCC(N2CCCC2)CC1 |  | -2.94% (inactive)
29 | O=C(NC1Cc2ccccc2C1)c1cc(-c2ccccc2)on1 | > 38 µM (inactive) | 
30 | C=CCNc1nc(-c2ccccn2)nnc1-c1ccccc1 | 1.3 µM | 
31 | Oc1ccc(CN2CCC(Cc3ccccc3)CC2)c2cccnc12 | 11.1 µM | 
32 | O=C(Nc1ccc2ccccc2n1)c1cc(-c2ccccc2)on1 |  | -20.3% (inactive)
33 | Cc1ccc(CNC(=O)c2cc(-c3ccccc3)on2)cc1 |  | -27% (inactive)
34 | Cc1ccc(CNc2nc(-c3ccccn3)nnc2-c2ccccc2)cc1C | 0.364 µM | 
35 | CN1CCN(C(=O)c2cc(-c3ccccc3)on2)CC1 |  | -33.9% (inactive)
36 | O=C(NCC1CC1)c1cc(-c2ccccc2)on1 | 1.5 µM | 
37 | O=C(c1cc(-c2ccccc2)on1)N1CCN(c2ccncc2)CC1 |  | -11.8% (inactive)
38 | CN1CCN(c2nc(-c3ccccn3)nnc2-c2ccccc2)CC1 | 3.01 µM | 
39 | c1ccc(CNc2nc(-c3ccccn3)nnc2-c2ccccc2)cc1 | 3.22 µM | 
40 | O=C(Nc1cnc2ccccc2c1)c1cc(-c2ccccc2)on1 |  | 22.1% (inactive)
41 | O=C(NCCN1CCCCC1)c1cc(-c2ccccc2)on1 | > 38 µM (inactive) | 
42 | CC(Nc1nc(-c2ccccn2)nnc1-c1ccccc1)c1ccccc1 (stereo not drawn) | 0.875 µM | 
43 | O=C(c1cc(-c2ccccc2)on1)N1CCC(CO)CC1 |  | -18% (inactive)
44 | O=C(Nc1nc2ccccc2s1)c1cc(-c2ccccc2)on1 |  | 9.05% (inactive)

Row | Compound | AC40 [1] | activation [2]
45 | O=C(NCC1CCCCC1)c1cc(-c2ccccc2)on1 |  | 15.7% (inactive)
46 | Cc1cccc(CNc2nc(-c3ccccn3)nnc2-c2ccccc2)c1 | 2.09 µM | 
47 | c1ccc(-c2nnc(-c3ccccn3)nc2N2CCC(N3CCOCC3)CC2)cc1 | 2.18 µM | 
48 | c1ccc(-c2nnc(-c3ccccn3)nc2NCCc2ccccn2)cc1 | 3.14 µM | 
49 | O=C(NC1CCc2ccccc2C1)c1cc(-c2ccccc2)on1 (stereo not drawn) |  | -11.6% (inactive)
50 | O=C(Nc1ncc(-c2ccccc2)o1)c1cc(-c2ccccc2)on1 |  | -20.6% (inactive)
51 | c1ccc(-c2nnc(-c3ccccn3)nc2NCCCN2CCOCC2)cc1 | 3.61 µM | 
52 | Cn1c(NC(=O)c2cc(-c3ccccc3)on2)nc2ccccc21 |  | 5.66% (inactive)
53 | c1ccc(-c2nnc(-c3ccccn3)nc2NCc2cccnc2)cc1 | 3.73 µM | 
54 | C[C@@H](Nc1nc(-c2ccccn2)nnc1-c1ccccc1)c1ccccc1 | 1.61 µM | 
55 | Cc1ccc(NC(=O)c2cc(-c3ccccc3)on2)cn1 |  | -3.16% (inactive)
56 | Cc1cccc(CNC(=O)c2cc(-c3ccccc3)on2)c1 | > 38 µM (inactive) | 
57 | COc1ccc(CNc2nc(-c3ccccn3)nnc2-c2ccccc2)cc1 | 0.782 µM | 
58 | c1ccc(CCNc2nc(-c3ccccn3)nnc2-c2ccccc2)cc1 | 1.35 µM | 
59 | c1ccc(-c2csc(Nc3nc(-c4ccccn4)nnc3-c3ccccc3)n2)cc1 | 13.9 µM | 
60 | c1ccc(-c2nnc(-c3ccccn3)nc2NCC2CCOCC2)cc1 | 5.01 µM | 
61 | Cc1ccccc1CNc1nc(-c2ccccn2)nnc1-c1ccccc1 | 2.08 µM | 
62 | Cn1c(-c2ccccc2)cnc1Nc1nc(-c2ccccn2)nnc1-c1ccccc1 | 4.17 µM | 
63 | CN(C)c1nc(-c2ccccn2)nnc1-c1ccccc1 | 6.62 µM | 
64 | c1ccc(-c2nnc(-c3ccccn3)nc2Nc2nc3ccccc3s2)cc1 | 2.87 µM | 
65 | c1ccc(-c2nnc(Nc3nc(-c4ccccn4)nnc3-c3ccccc3)s2)cc1 | 0.582 µM | 
66 | OCC1CCN(Cc2ccc(O)c3ncccc23)CC1 | 15.9 µM | 

Row | Compound | AC40 [1] | activation [2]
67 | COc1cccc(CNc2nc(-c3ccccn3)nnc2-c2ccccc2)c1 | 1.31 µM | 
68 | O=C(Nc1nc(-c2ccccc2)cs1)c1cc(-c2ccccc2)on1 |  | -11.1% (inactive)
69 | c1ccc(-c2ccc(CNc3nc(-c4ccccn4)nnc3-c3ccccc3)cc2)cc1 | 0.379 µM | 
70 | c1ccc(-c2nnc(-c3ccccn3)nc2Nc2cnc3ccccc3n2)cc1 | 3.83 µM | 
71 | O=C(NCCCO)c1cc(-c2ccccc2)on1 | 5.37 µM | 
72 | C[C@H](Nc1nc(-c2ccccn2)nnc1-c1ccccc1)C1CCCCC1 | 1.16 µM | 
73 | CC(C)(C)CCNC(=O)c1cc(-c2ccccc2)on1 | 5.03 µM | 
74 | OCC1CCN(c2nc(-c3ccccn3)nnc2-c2ccccc2)CC1 | 12.1 µM | 
75 | Cc1cccc(NC(=O)c2cc(-c3ccccc3)on2)n1 | > 38 µM (inactive) | 
76 | C[C@@H](Nc1nc(-c2ccccn2)nnc1-c1ccccc1)C1CCCCC1 | 1.88 µM | 
77 | COc1ccccc1N1CCN(Cc2ccc(O)c3ncccc23)CC1 | 11.8 µM | 
78 | c1ccc(-c2cnc(Nc3nc(-c4ccccn4)nnc3-c3ccccc3)s2)cc1 | 10.7 µM | 
79 | CC(C)(C)OC(=O)N1CCN(Cc2ccc(O)c3ncccc23)CC1 | > 38 µM (inactive) | 
80 | OCCCNc1nc(-c2ccccn2)nnc1-c1ccccc1 | 7.76 µM | 
81 | Cc1cccc(Nc2nc(-c3ccccn3)nnc2-c2ccccc2)n1 | 1.89 µM | 
82 | Oc1ccc(CN2CCC3CCCCC3C2)c2cccnc12 (stereo not drawn) | 4.8 µM | 
83 | CC(C)(C)CCNc1nc(-c2ccccn2)nnc1-c1ccccc1 | 1.41 µM and 0.785 µM | 
84 | c1ccc(-c2nnc(-c3ccccn3)nc2NCC2CCCCC2)cc1 | 1.28 µM | 
85 | c1ccc(-c2nnc(-c3ccccn3)nc2NCC2CC2)cc1 | 2.77 µM | 
86 | O=C(NCCN1CCOCC1)c1cc(-c2ccccc2)on1 | 8.1 µM | 
87 | Oc1ccc(CNC2CCc3ccccc32)c2cccnc12 (stereo not drawn) | 13.9 µM | 
